# Measurements of several laboratories.
# Lines come from different studies, so protocols differ.
Compound,assay,system,setting,endpoint,result
O=C(O)Cc1ccccc1Nc1c(Cl)cccc1Cl,metabolic stability,"Sprague-Dawley rat, hepatocytes","0.5 µM, pH 7.4",hepatocyte CLint,66 µL/min/10⁶ cells
Cc1ccc(Cn2cc(C(=O)NN)c(=O)c3cc(Oc4ccccc4)ccc32)cc1,shake flask,PBS,"2 h, pH 7.4",logD,2
CC(/C=C/C=C(\C)C(=O)O)=C\C=C\C=C(C)\C=C\C=C(/C)C(=O)O,shake flask,PBS,"2 h, pH 7.4",logD,0.7
CCn1ccc2c([C@](O)(c3cnc(C(F)(F)F)c(Cl)c3)C3CC3)n(C)nc2c1=O,metabolic stability,"male Sprague-Dawley rat, hepatocytes","0.5 µM, pH 7.4",hepatocyte CLint,3.3 µL/min/10⁶ cells
C=C(F)C(=O)N1CCN(c2nc(OC[C@@H]3CCCN3C)nc3c2CCN(c2cccc4cccc(Cl)c24)C3)C[C@@H]1CC#N,potentiometric,,pH 7.4,logD,3.6
Cc1c(C(=O)O)ccc2c3n(nc12)[C@@H]1[C@H](C3)N(CC2CC2)[C@@]2(C(=O)Nc3cc(Cl)ccc32)[C@H]1c1cccc(Cl)c1F,,"bovine, serum",,fraction unbound,0.045
COCCc1ccc(OCC(O)CNC(C)C)cc1 (stereo not drawn),metabolic stability,"Sprague-Dawley rat, hepatocytes","0.5 µM, pH 7.4",hepatocyte CLint,35 µL/min/10⁶ cells
COc1cc2nc3n(c(=O)c2cc1Cl)CC[C@@H]1[C@@H]3CCCN1CC1COC1,shake flask,aqueous buffer,"1 h, pH 7.4",logD,2.3
CCOc1ccc2ccc(=O)oc2c1,metabolic stability,"male Sprague-Dawley rat, hepatocytes",1 µM,hepatocyte CLint,52.8 µL/min/10⁶ cells
C[C@H]1Oc2cc(cnc2N)-c2c(nn(C)c2C#N)CN(C)C(=O)c2ccc(F)cc21,,"bovine, serum",,fraction unbound,0.98
O=c1ccc2ccc(O)cc2o1,metabolic stability,"Sprague-Dawley rat, hepatocytes",1 µM,hepatocyte CLint,61 µL/min/10⁶ cells
Cc1c(N(C)C)ccc2cc(C(=O)NS(=O)(=O)c3ccccc3-c3ccccc3)oc12,,,pH 7.5,logD,2.1
CCn1cc(C)c2c([C@H](N)c3ccc(C(F)(F)F)nc3)n(C)nc2c1=O,metabolic stability,"male Sprague-Dawley rat, hepatocytes","0.5 µM, pH 7.4",hepatocyte CLint,1.9 µL/min/10⁶ cells
O=c1ccc2ccc(O)cc2o1,metabolic stability,"rat, liver microsomes",,scaled CLint,1030 mL/min/kg
O=C1CC[C@H](N2Cc3cc(N4CCN(CC5CCN(c6ccc([C@@H]7c8ccc(O)cc8CC[C@@H]7c7ccccc7)cc6)CC5)CC4)ccc3C2=O)C(=O)N1,metabolic stability,"Sprague-Dawley rat, hepatocytes",1 µM,hepatocyte CLint,8.4 µL/min/10⁶ cells
